Results taken from ChEMBL document CHEMBL2396650, “A potent small-molecule inhibitor of the MDM2-p53 interaction (MI-888) achieved complete and durable tumor regression in mice” (J Med Chem, 2013).
The source made the active and inactive calls. The rule behind the calls is not given here.

Legend:
[1] = tested on: Liver microsomes; assay: Half life in human liver microsomes; type: ADME, Microsome
Procedure, shortened: (§1)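 Half-life determined by incubation in mouse, rat and human liver microsomes; T1/2 in minutes.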

[2] = tested on: Liver microsomes; assay: Half life in rat liver microsomes; type: ADME, Microsome; procedure, shortened: as §1
[3] = tested on: Liver; assay: Half life in mouse liver microsomes; type: ADME, Microsome; procedure, shortened: as §1
[4] = tested on: Rattus norvegicus; assay: AUC (0 to t) in Sprague-Dawley rat at 25 mg/kg, po; type: ADME, organism-based, Plasma; set-up: dose 25 mg/kg, route oral; details: in vivo
[5] = tested on: Rattus norvegicus; assay: Half life in Sprague-Dawley rat at 25 mg/kg, po; type: ADME, organism-based; set-up: dose 25 mg/kg, route oral; details: in vivo
[6] = tested on: Rattus norvegicus; assay: Cmax in Sprague-Dawley rat at 25 mg/kg, po; type: ADME, organism-based; set-up: dose 25 mg/kg, route oral; details: in vivo
[7] = tested on: SJSA-1; assay: Antitumor activity against human SJSA1 cells xenografted in SCID mouse assessed as upregulation of p21 expression in tumor at 100 mg/kg, po measured at 3 to 6 hrs by Western blot analysis; type: functional, organism-based; set-up: dose 100 mg/kg
[8] = tested on: SJSA-1; assay: Antitumor activity against human SJSA1 cells xenografted in SCID mouse assessed as upregulation of p53 expression in tumor at 100 mg/kg, po measured at 3 to 6 hrs by Western blot analysis; type: functional, organism-based; set-up: dose 100 mg/kg
[9] = tested on: SJSA-1; assay: Antitumor activity against human SJSA1 cells xenografted in SCID mouse assessed as tumor regression at 100 mg/kg, po qd administered for 2 weeks measured for 60 days; type: functional, organism-based; set-up: dose 100 mg/kg
[10] = tested on: Mus musculus; assay: Toxicity in mouse xenografted with human RS4:11 cells assessed as body weight loss at 100 to 200 mg/kg, po qd after 3 weeks; type: organism-based, RS4:11 cell; set-up: dose 100-200 mg/kg, route oral; details: in vivo, 504 h
Procedure, shortened: (§2)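 RS4;11 acute leukemia xenografts in mice; dosing began when tumors averaged 150 mm3. Oral gavage of 100 or 200 mg/kg once daily for 3 weeks. Tumor volume tracked during and after dosing; body weight and signs of toxicity monitored throughout.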

[11] = tested on: SJSA-1; assay: Antitumor activity against human SJSA1 cells xenografted in SCID mouse assessed as upregulation of p53 expression in tumor at 100 mg/kg, po measured at 24 hrs by Western blot analysis; type: functional, organism-based; set-up: dose 100 mg/kg
[12] = Antitumor activity against human RS4:11 cells xenografted in mouse assessed as tumor growth inhibition at 100 mg/kg, po qd administered for 3 weeks measured after 4 days relative to vehicle-treated control; type: functional; details: read-out: TGI; procedure, shortened: as §2
[13] = tested on: Mus musculus; assay: Toxicity in mouse xenografted with human RS4:11 cells assessed as sign of toxicity at 100 to 200 mg/kg, po qd after 3 weeks; type: organism-based, RS4:11 cell; set-up: dose 100-200 mg/kg, route oral; details: in vivo, 504 h; procedure, shortened: as §2
[14] = tested on: SJSA-1; assay: Antitumor activity against human SJSA1 cells xenografted in SCID mouse assessed as tumor growth inhibition at 100 mg/kg, po qd administered for 2 weeks measured after 5 days relative to vehicle-treated control; type: functional; details: read-out: TGI
[15] = tested on: Mus musculus; assay: Toxicity in SCID mouse xenografted with human SJSA1 cells assessed as sign of toxicity at 10 to 100 mg/kg, po qd measured after 2 weeks; type: organism-based, SJSA-1; set-up: dose 10-100 mg/kg, route oral; details: in vivo, 336 h
[16] = tested on: SJSA-1; assay: Induction of apoptosis in human SJSA1 cells xenografted in SCID mouse assessed as PARP cleavage at 100 mg/kg, po measured at 1 to 6 hrs by Western blot analysis; type: functional, organism-based; set-up: dose 100 mg/kg
[17] = tested on: SJSA-1; assay: Antitumor activity against human SJSA1 cells xenografted in SCID mouse assessed as upregulation of p21 expression in tumor at 100 mg/kg, po measured at 24 hrs by Western blot analysis; type: functional, organism-based; set-up: dose 100 mg/kg
[18] = tested on: Mus musculus; assay: Toxicity in SCID mouse xenografted with human SJSA1 cells assessed as body weight loss at 10 to 100 mg/kg, po qd measured after 2 weeks; type: organism-based, SJSA-1; set-up: dose 10-100 mg/kg, route oral; details: in vivo, 336 h
[19] = tested on: SJSA-1; assay: Antitumor activity against human SJSA1 cells xenografted in SCID mouse assessed as tumor growth inhibition at 10 mg/kg, po qd measured after 2 weeks; type: functional, organism-based; set-up: dose 10 mg/kg
[20] = tested on: SJSA-1; assay: Antitumor activity against human SJSA1 cells xenografted in SCID mouse assessed as tumor growth inhibition at 100 mg/kg, po qd administered for 2 weeks measured after 10 days; type: functional, organism-based; set-up: dose 100 mg/kg
[21] = tested on: SJSA-1; assay: Antitumor activity against human SJSA1 cells xenografted in SCID mouse assessed as upregulation of MDM2 expression in tumor at 100 mg/kg, po measured at 3 to 6 hrs by Western blot analysis; type: functional, organism-based; set-up: dose 100 mg/kg
[22] = tested on: SJSA-1; assay: Antitumor activity against human SJSA1 cells xenografted in SCID mouse assessed as upregulation of MDM2 expression in tumor at 100 mg/kg, po measured at 24 hrs by Western blot analysis; type: functional, organism-based; set-up: dose 100 mg/kg
[23] = tested on: SJSA-1; assay: Induction of apoptosis in human SJSA1 cells xenografted in SCID mouse assessed as caspase-3 cleavage at 100 mg/kg, po measured at 1 to 6 hrs by Western blot analysis; type: functional, organism-based; set-up: dose 100 mg/kg
[24] = tested on: RS4-11; assay: Antitumor activity against human RS4:11 cells xenografted in mouse assessed as tumor regression at 200 mg/kg, po qd administered for 3 weeks measured after 26 days; type: functional, organism-based; set-up: dose 200 mg/kg; procedure, shortened: as §2
[25] = Antitumor activity against human RS4:11 cells xenografted in mouse assessed as tumor growth inhibition at 200 mg/kg, po qd administered for 3 weeks measured after 4 days relative to vehicle-treated control; type: functional; details: read-out: TGI; procedure, shortened: as §2
[26] = tested on: SJSA-1; assay: Induction of apoptosis in human SJSA1 cells xenografted in SCID mouse assessed as PARP cleavage at 100 mg/kg, po measured at 24 hrs by Western blot analysis; type: functional, organism-based; set-up: dose 100 mg/kg
[27] = tested on: SJSA-1; assay: Induction of apoptosis in human SJSA1 cells xenografted in SCID mouse assessed as caspase-3 cleavage at 100 mg/kg, po measured at 24 hrs by Western blot analysis; type: functional, organism-based; set-up: dose 100 mg/kg
[28] = tested on: SJSA-1; assay: Antitumor activity against human SJSA1 cells xenografted in SCID mouse assessed as tumor growth inhibition at 30 mg/kg, po qd measured after 2 weeks; type: functional, organism-based; set-up: dose 30 mg/kg

## CC(C)(C)C[C@@H]1N[C@@H](C(=O)N[C@H]2C[C@@H](O)C2)[C@H](c2cccc(Cl)c2F)[C@]12C(=O)Nc1cc(Cl)ccc12
[1]
  t1/2: 0.513 h
[2]
  t1/2: 0.368 h
[3]
  t1/2: 0.343 h

## CC(C)(C)C[C@@H]1N[C@@H](C(=O)NCC(C)(C)O)[C@H](c2cccc(Cl)c2F)[C@]12C(=O)Nc1cc(Cl)ccc12
[1]
  t1/2: > 1 h
[2]
  t1/2: > 1 h
[3]
  t1/2: > 1 h

## CC(C)(C)C[C@H]1N[C@@H](C(=O)NCC[C@H](O)CO)[C@H](c2cccc(Cl)c2)[C@@]12C(=O)Nc1cc(Cl)c(F)cc12
[1]
  t1/2: > 1 h
[2]
  t1/2: 0.337 h
[3]
  t1/2: > 1 h

## CC(C)(C)C[C@@H]1N[C@@H](C(=O)N[C@H]2C[C@](C)(O)C2)[C@H](c2cccc(Cl)c2F)[C@]12C(=O)Nc1cc(Cl)ccc12
[1]
  t1/2: > 1 h

## CC(C)(C)C[C@@H]1N[C@@H](C(=O)N[C@H]2C[C@H](O)C2)[C@H](c2cccc(Cl)c2F)[C@]12C(=O)Nc1cc(Cl)ccc12
[1]
  t1/2: 0.902 h
[2]
  t1/2: 0.318 h
[3]
  t1/2: > 1 h

## CC(C)(C)C[C@@H]1N[C@@H](C(=O)NCC[C@H](O)CO)[C@H](c2cccc(Cl)c2F)[C@]12C(=O)Nc1cc(Cl)ccc12
[4]
  AUCt: 2.14 µg·h/mL
[5]
  t1/2: 3.4 h
[1]
  t1/2: > 1 h
[2]
  t1/2: 0.272 h
[3]
  t1/2: > 1 h
[6]
  Cmax: 0.675 µg/mL

## CC(C)(C)C[C@@H]1N[C@@H](C(=O)N[C@H]2CC[C@@H](O)C2)[C@H](c2cccc(Cl)c2F)[C@]12C(=O)Nc1cc(Cl)ccc12
[1]
  t1/2: 0.067 h
[2]
  t1/2: 0.0633 h
[3]
  t1/2: 0.025 h

## CC(C)(C)C[C@@H]1N[C@@H](C(=O)N[C@H]2CC[C@H](O)C2)[C@H](c2cccc(Cl)c2F)[C@]12C(=O)Nc1cc(Cl)ccc12
[1]
  t1/2: 0.918 h
[2]
  t1/2: 0.352 h
[3]
  t1/2: > 1 h

## CC(C)(C)C[C@@H]1N[C@@H](C(=O)N[C@H]2C[C@@](C)(O)C2)[C@H](c2cccc(Cl)c2F)[C@]12C(=O)Nc1cc(Cl)ccc12
[7]
  Activity: Active
[8]
  Activity: Active
[9]
  Activity: Active
[4]
  AUCt: 14.9 µg·h/mL
[10]
  Activity: Non-toxic
[11]
  Activity: inactive
[12]
  inhibition in vivo at 100 mg/kg: 61%
[5]
  t1/2: 3.2 h
[13]
  Activity: Non-toxic
[14]
  inhibition in vivo at 100 mg/kg: > 70%
[15]
  Activity: Non-toxic
[16]
  Activity: inactive
[17]
  Activity: inactive
[18]
  Activity: Non-toxic
[19]
  TGI: inactive
[20]
  TGI: Active
[21]
  Activity: Active
[22]
  Activity: inactive
[23]
  Activity: inactive
[2]
  t1/2: > 1 h
[24]
  Activity: Active
[3]
  t1/2: > 1 h
[25]
  inhibition in vivo at 200 mg/kg: 80%
[6]
  Cmax: 1.726 µg/mL
[26]
  Activity: Active
[27]
  Activity: Active
[28]
  TGI: Active
